Measurements published in ChEMBL document CHEMBL1126624, “Design, synthesis, and pharmacology of 3-substituted sodium azulene-1-sulfonates and related compounds: non-prostanoid thromboxane A2 receptor antagonists” (J Med Chem, 1993).

What was measured:
Rattus norvegicus [1] = species on record: Rattus norvegicus; assay: Inhibition of U-46619 (3x10E-8 M) induced contraction in rat thoracic aorta; format: functional, organism-based
How it was run: (§1)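 Aortic rings were held under 1.0 g resting tension and gassed with 95% O₂/5% CO₂. After 1 h equilibration, 3×10⁻⁸ M U-46619 was added; once tension stabilised, compound was added cumulatively. The concentration giving 50% relaxation of the maximal U-46619 tension was derived by regression. Values are mean ± SEM from three dose groups of four preparations.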

[2] = Selectivity index for the difference between the IC50 values in the aggregation and contraction assay; format: functional
How it was run: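 Index compares IC₅₀ values from U-46619-induced rabbit aorta contraction with those from rabbit platelet-rich plasma aggregation. For aggregation, citrated carotid blood from male New Zealand rabbits (2.0–2.5 kg) gave PRP. PRP was pre-warmed 2 min at 37 °C, given compound for 2 min, then U-46619, with turbidimetric read-out. Each IC₅₀ is mean ± SEM by regression, from three dose groups of four preparations.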

Oryctolagus cuniculus [3] = species on record: Oryctolagus cuniculus; assay: Compound was tested for agonist activity on rabbit PRP; format: functional
How it was run: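 Rabbit platelet-rich plasma was exposed to compound alone at 10⁻⁴ M to test for partial agonism. Response is expressed relative to the response to 0.1 μM U-46619, which is set at 100.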

Oryctolagus cuniculus [4] = species on record: Oryctolagus cuniculus; assay: Compound was tested for agonist activity on rabbit aorta; format: functional
How it was run: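 Rabbit aortic strips were exposed to compound alone at 10⁻⁵ M to test for partial agonism. Tension is expressed relative to the response to 40 mM KCl, which is set at 100.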

[5] = test system: Thromboxane A2 receptor (Oryctolagus cuniculus); assay: Selectivity index for the TXA2 t-receptor was the difference between the IC50 values in the aggregation and contraction assay
Homo sapiens = species on record: Homo sapiens; assay: Effect on TXB2 formation of human platelets; format: functional, organism-based
How it was run: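 Washed human platelets were sonicated in 50 mM phosphate buffer (pH 7.4) with 1 mM EDTA. They were preincubated with compound and 1 mM GSH for 5 min at 37 °C, then given [1-¹⁴C]arachidonic acid for 5 min. Eicosanoids were extracted and separated by TLC, and TXB₂ radioactivity was counted. IC₅₀ was derived by regression.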

Rattus norvegicus [6] = species on record: Rattus norvegicus; assay: Compound was tested for the inhibition U-46619 (3 x10 E -8 M) induced contraction against in rat thoracic aorta; format: functional, organism-based; how it was run: as §1
Oryctolagus cuniculus [7] = species on record: Oryctolagus cuniculus; assay: Displacement of specific binding of [3H]SQ-29,548 to rabbit gel-filtered platelets; format: functional
[8] = Rattus norvegicus, Thoracic aorta

IC50 (Rattus norvegicus [1]; [8]) | Compound | also measured
2.6 µM | CC(C)c1cccc2c(CCCCCNS(=O)(=O)c3ccccc3)cc(C(=O)O)c-2c1 | –
1.5 µM | O=C(O)COc1ccc(CCNS(=O)(=O)c2ccccc2)cc1 [SULOTROBAN] | Selectivity index [2]: 5
4.8 µM | CC(C)c1ccc2c(CCCNS(=O)(=O)c3ccccc3)cc(C(=O)O)c-2cc1 | –
0.57 µM | O=C(O)c1cc(CCCCNS(=O)(=O)c2ccccc2)c2cccccc1-2 | –
190 µM | Cc1cc(S(=O)(=O)NCCc2ccc(OCC(=O)O)cc2)c2cccccc1-2 | –
0.14 µM | CC(C)c1ccc2c(C(=O)O)cc(-c3cccc(CCNS(=O)(=O)c4ccccc4)c3)c-2cc1 | –
3.1 µM | CC(C)c1cccc2c(CCCCNS(=O)(=O)c3ccccc3)cc(C(=O)O)c-2c1 | –
77 µM | CCCc1cc(S(=O)(=O)NCCc2ccc(OCC(=O)O)cc2)c2cccccc1-2 | –
1.6 µM | CC(C)c1ccc2c(CCCCNS(=O)(=O)c3cccc(C(F)(F)F)c3)cc(C(=O)O)c-2cc1 | –
0.12 µM | CC(C)c1ccc2c(CCCCCCCNS(=O)(=O)c3ccccc3)cc(C(=O)O)c-2cc1 | –
84 µM | Cc1cc(S(=O)(=O)NCCc2ccc(OCC(=O)O)cc2)c2ccc(C(C)C)ccc1-2 | –
110 µM | CCc1cc(S(=O)(=O)NCCc2ccc(OCC(=O)O)cc2)c2ccccc(OC)c1-2 | –
4.8 µM | O=C(O)c1cc(CCCNS(=O)(=O)c2ccccc2)c2cccccc1-2 | –
56 µM | CCc1cc(S(=O)(=O)NCCc2ccc(OCC(=O)O)cc2)c2cc(C(C)C)cccc1-2 | –
1.1 µM | CC(C)c1ccc2c(CCCCNS(=O)(=O)c3ccc(F)cc3)cc(C(=O)O)c-2cc1 | –
19 µM | CCCCc1cc(S(=O)(=O)NCCc2ccc(OCC(=O)O)cc2)c2ccc(C(C)C)ccc1-2 | –
0.92 µM | CC(C)c1cccc2c(CCCCCCNS(=O)(=O)c3ccccc3)cc(C(=O)O)c-2c1 | –
60 µM | CC(C)c1ccc2c(CCNS(=O)(=O)c3ccccc3)cc(C(=O)O)c-2cc1 | –
32 µM | CCCCc1cc(S(=O)(=O)NCCc2ccc(OCC(=O)O)cc2)c2cc(C(C)C)cccc1-2 | –
7.4 µM | CC(C)c1cccc2c(CCCNS(=O)(=O)c3ccccc3)cc(C(=O)O)c-2c1 | –
21 µM | O=C(O)c1cc(CCNS(=O)(=O)c2ccccc2)c2cccccc1-2 | –
0.038 µM | O=C(O)c1cc(CCCCCCCCNS(=O)(=O)c2ccccc2)c2cccccc1-2 | –
– | CC(C)c1ccc2c(CC/C=C/CCNS(=O)(=O)c3ccccc3)cc(C(=O)O)c-2cc1 (stereo in doubt; 40) | IC50 (Rattus norvegicus [1]): 0.46 µM
0.017 µM | CC(C)c1ccc2c(CCCCNS(=O)(=O)c3ccccc3)cc(S(=O)(=O)[O-])c-2cc1.[Na+] | Agonist activity (Oryctolagus cuniculus [3]): 0; Agonist activity (Oryctolagus cuniculus [4]): 0; Selectivity index [5]: > 91

IC50 (Rattus norvegicus [1]; [8]) | Compound | also measured
0.14 µM | O=C(O)c1cc(CCCCCCNS(=O)(=O)c2ccccc2)c2cccccc1-2 | –
0.0053 µM | CC(C)c1ccc2c(CCCCNS(=O)(=O)c3ccc(Cl)cc3)cc(C(=O)O)c-2cc1 | Selectivity index [2]: > 667
120 µM | Cc1cc(S(=O)(=O)NCCc2ccc(OCC(=O)O)cc2)c2cc(C(C)C)cccc1-2 | –
160 µM | CC(C)c1cc(S(=O)(=O)NCCc2ccc(OCC(=O)O)cc2)c2cccccc1-2 | –
55 µM | CCCCc1cc(S(=O)(=O)NCCc2ccc(OCC(=O)O)cc2)c2cccccc1-2 | –
0.018 µM | O=C(O)c1cc(CCCCCCCNS(=O)(=O)c2ccccc2)c2cccccc1-2 | –
– | COc1ccc(S(=O)(=O)NCCCCc2cc(S(=O)(=O)[O-])c3ccc(C(C)C)ccc2-3)cc1.[Na+] | IC50 (Homo sapiens): > 100 µM; Agonist activity (Oryctolagus cuniculus [3]): 0; Agonist activity (Oryctolagus cuniculus [4]): 0; IC50 (Rattus norvegicus [6]): 0.0032 µM; Selectivity index [5]: 660
0.84 µM | O=C(O)c1cc(CCCCCNS(=O)(=O)c2ccccc2)c2cccccc1-2 | –
50 µM | CCCc1cc(S(=O)(=O)NCCc2ccc(OCC(=O)O)cc2)c2ccc(C(C)C)ccc1-2 | –
0.0009 µM | CC(C)c1ccc2c(CCCCNS(=O)(=O)c3ccc(Cl)cc3)cc(S(=O)(=O)[O-])c-2cc1.[Na+] | IC50 (Homo sapiens): > 100 µM; Agonist activity (Oryctolagus cuniculus [3]): 0; Agonist activity (Oryctolagus cuniculus [4]): 0; IC50 (Oryctolagus cuniculus [7]): 0.014 µM; Selectivity index [5]: 378
– | CC(C)c1ccc2c(CC/C=C/CCNS(=O)(=O)c3ccccc3)cc(C(=O)O)c-2cc1 (stereo in doubt; 39) | IC50 (Rattus norvegicus [1]): 0.052 µM
190 µM | COc1ccccc2c(S(=O)(=O)NCCc3ccc(OCC(=O)O)cc3)cc(C)c1-2 | –
56 µM | CCc1cc(S(=O)(=O)NCCc2ccc(OCC(=O)O)cc2)c2cccccc1-2 | –
0.16 µM | COc1ccc(S(=O)(=O)NCCCCc2cc(C(=O)O)c3ccc(C(C)C)ccc2-3)cc1 | Agonist activity (Oryctolagus cuniculus [3]): 0; Agonist activity (Oryctolagus cuniculus [4]): 0; Selectivity index [5]: > 233
15 µM | CC(C)c1cccc2c(CCNS(=O)(=O)c3ccccc3)cc(C(=O)O)c-2c1 | –
45 µM | CCCc1cc(S(=O)(=O)NCCc2ccc(OCC(=O)O)cc2)c2cc(C(C)C)cccc1-2 | –
25 µM | CC(C)c1ccc2c(C(C)C)cc(S(=O)(=O)NCCc3ccc(OCC(=O)O)cc3)c-2cc1 | –
21 µM | CC(C)c1ccc2c(/C=C/C(=O)O)cc(CCCCNS(=O)(=O)c3ccccc3)c-2cc1 | –
120 µM | CCc1cc(S(=O)(=O)NCCc2ccc(OCC(=O)O)cc2)c2cc(C(C)C)ccc(OC)c1-2 | –
0.07 µM | CC(C)c1ccc2c(CCCCNS(=O)(=O)c3ccccc3)cc(C(=O)O)c-2cc1 | Selectivity index [2]: > 63
0.12 µM | CC(C)c1ccc2c(CCCCCNS(=O)(=O)c3ccccc3)cc(C(=O)O)c-2cc1 | –
0.93 µM | CC(C)c1cccc2c(CCCCCCCNS(=O)(=O)c3ccccc3)cc(C(=O)O)c-2c1 | –
65 µM | CCc1cc(S(=O)(=O)NCCc2ccc(OCC(=O)O)cc2)c2ccc(C(C)C)ccc1-2 | –
0.3 µM | CC(C)c1ccc2c(CCCCNS(=O)(=O)c3ccccc3)cc(CC(=O)O)c-2cc1 | –
